Assay results taken from PubChem BioAssay AID1800 (The Scripps Research Institute Molecular Screening Center, 2009).
Among all 290,000 compounds or so, about 1,600 (0.55%) were called active.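 How the source made its calls: active means inhibition above the mean of all tested compounds plus 3 SD, set per campaign (cut at about 35% in these data); inactive means the rest.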 The sample as a whole holds a higher share of actives than the screen did.

The molecules below were run on Hepatitis C virus NS3 helicase (assay: inhibitors of HCV NS3 helicase, primary screen, biochemical, Cy5 molecular beacon fluorescence (AID 1800;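 further: 0% = DMSO wells and 100% = thioflavine S control wells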)). Conditions: NS3 helicase DNA unwinding, at 10.9 µM, active compounds read high.
Summary of the method: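 test system = hepatitis C virus NS3 helicase domain fragment enzyme | reagent = annealed dual-labelled DNA beacon duplex, ATP-started | times = 1 h at 25 °C | detection = Cy5 fluorescence, 0 and 60 min reads | read-out basis = percent inhibition from t60/t0 fluorescence ratio | control set = DMSO and thioflavine S | replication = one well per compound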

| Compound | inhibition |
| --- | --- |
| CN(C)c1ccc(N/C=C/C(=O)C(F)(F)F)cc1 | 47.6% (active) |
| O=C(CNc1cccc(S(=O)(=O)N2CCCCC2)c1)Nc1ccccc1F | -2.03% (inactive) |
| CN(C)c1ccnc2sc3c(=O)n(-c4ccc(Cl)cc4)cnc3c12 | 3.7% (inactive) |
| CN1C(=O)/C(=C\c2ccc(-c3ccccc3)o2)SC1=S | 23.6% (inactive) |
| COc1ccc(/C=C2\SC(=S)N(CCCC(=O)NC3CCCC3)C2=O)cc1OC | 19% (inactive) |
| Cc1cccc(N(C)C(=O)c2cc(S(=O)(=O)N3CCCCC3)c[nH]2)c1 | -16.4% (inactive) |
| Cc1ccc(Nc2nnc(SCc3ccccc3)s2)cc1 | -1.63% (inactive) |
| COc1cccc(CNC(=O)c2nnn(CC(=O)Nc3cc(C)ccc3C)c2N)c1 | 8.19% (inactive) |
| Cc1ccc(S(=O)(=O)N/N=C\c2cc3c(cc2[N+](=O)[O-])OCO3)cc1 | 54.2% (active) |
| Cc1ccc(S(=O)(=O)N2CCN(C)CC2)cc1C(=O)NC1CCCCC1 | 0.44% (inactive) |
| Cc1ccc(C)c(S(=O)(=O)N2CCCOC2CNC(=O)C(=O)NC2CCCCC2)c1 (stereo not given) | 8.68% (inactive) |
| Cc1ccc(Nc2c3c(nc4ccccc24)CCC3)cc1 | -35.6% (inactive) |
| Cc1cc(/C=C2/C(=N)N3C(=NC2=O)SN=C3S(C)(=O)=O)c(C)n1-c1ccccc1 | 20% (inactive) |
| Clc1ccccc1CSc1nnc(-c2ccco2)c(-c2ccco2)n1 | 53.8% (active) |
| O=C(Cc1ccccc1)NC(=S)Nc1ccc(N2CCCCC2)cc1 | -1.95% (inactive) |
| Cc1ccc(OCc2cc(C(=O)N(C)CCn3ccnc3C)no2)cc1C | -14.7% (inactive) |
| C#CCOc1ccc(/C=C2/C(=O)NN(c3ccccc3)C2=O)cc1OC | 27.8% (inactive) |
| CSc1nc2ccccc2c(=O)n1Cc1ccc(F)cc1 | -9.76% (inactive) |
| CCC(C)NC(=O)C1c2ccccc2C(=O)N1Cc1ccccc1 (stereo not given) | -11.1% (inactive) |
| COC(=O)c1cnn2c(C(F)(F)F)cc(-c3ccco3)nc12 | 18.2% (inactive) |
| CCOC(=O)c1c(-c2ccccc2)oc2cc(Br)c(O)cc12 | -8.03% (inactive) |
| COc1cc(/C=C2/C(=O)NN(c3ccc(F)cc3)C2=O)cc([N+](=O)[O-])c1O | 15.7% (inactive) |
| CCOCCCN(C)C1CCN(C(=O)c2oc3ccccc3c2NC(=O)COc2cccc(C)c2)CC1 | -20.2% (inactive) |

| Compound | inhibition |
| --- | --- |
| Cc1ccc(C(=O)/C=C/Nc2ccc(S(=O)(=O)Nc3onc(C)c3C)cc2)cc1 | 23.3% (inactive) |
| COc1ccccc1N1CCN(C(=O)CCS(=O)(=O)c2ccc3c(c2)NC(=O)C(C)S3)CC1 (stereo not given) | 38.1% (active) |
| O=C(N/N=C/c1ccc([N+](=O)[O-])o1)c1cn(-c2ccccc2)nc1-c1ccc(F)cc1 | 37% (active) |
| CCN(CC)CCOc1ccc2c(c1)C(=NNC(=O)c1ccccn1)c1cc(OCCN(CC)CC)ccc1-2 | 41% (active) |
| Cc1ccccc1/C=C\c1nc(O)c([N+](=O)[O-])c(=O)[nH]1 | 9.37% (inactive) |
| CCOC(=O)c1c(-c2ccccc2)oc2ccc(OCC(N)=O)cc12 | -0.28% (inactive) |
| COc1ccc(/C=C2\SC(=S)N(CCC(=O)Nc3ccccn3)C2=O)cc1OC | -1.07% (inactive) |
| CCC1(C(=O)c2ccccc2)C(c2cccc([N+](=O)[O-])c2)C1(C(=O)OC)C(=O)OC (stereo not given) | -10.6% (inactive) |
| O=Cc1c(NCCc2cccc(F)c2)c2ccccc2[nH]c1=O | 0.14% (inactive) |
| COc1ccc(C(=O)Nc2ccccc2C(=O)NCc2ccco2)cc1 | -9.8% (inactive) |
| CC(=O)c1ccc(N2CCN(S(=O)(=O)c3ccc4c(c3)CC(=O)N4C)CC2)cc1 | 26.3% (inactive) |
| CCOC(=O)c1nnn(-c2nc(OC)nc(N(C)C)n2)c1-c1ccccc1 | 39.7% (active) |
| CCOc1ccc(CN2CCN(Cc3c[nH]c4ccccc34)CC2)cc1 | -65.4% (inactive) |
| O=C(NC1CCCC1)c1cc(-c2ccccc2)on1 | -12.1% (inactive) |
| COC(=O)CN1C(=O)C(O)=C(C(C)=O)C1c1ccc([N+](=O)[O-])cc1 (stereo not given) | -0.09% (inactive) |
| CCC1C/C(=C/c2cccs2)C(=O)/C(=C/c2cccs2)C1 (stereo not given) | 44.1% (active) |
| O=C1OC(c2ccc(Cl)cc2)=N/C1=C\c1cccnc1 | 5.47% (inactive) |
| CCOc1ccc(CN2CCNC(=O)C2CC(=O)NCCCC2CCCC2)cc1 (stereo not given) | -18.7% (inactive) |
| CCNC(=O)CC1C(=O)N(c2ccc(OC)cc2)C(=O)N1CCOC (stereo not given) | 1.88% (inactive) |
| CC(=O)Oc1cccc(N2C(=O)CC(Nc3ccc(N4CCOCC4)cc3)C2=O)c1 (stereo not given) | 48.2% (active) |
| O=C(CSC(=S)N1CCCCC1)c1c(F)cccc1F | 4.19% (inactive) |
| COc1cc(/C=C2/C(=O)NN(c3cccc(Cl)c3)C2=O)cc(Br)c1O | 64.2% (active) |
| COC(=O)C1=C(C)N(c2ccc(Br)cc2)C(=O)/C1=C\c1ccco1 | 17.4% (inactive) |

| Compound | inhibition |
| --- | --- |
| CN(CCc1ccccc1)c1ccc([N+](=O)[O-])cn1 | -0.4% (inactive) |
| O=C(NC(=S)Nc1ccccc1N1CCCCC1)c1ccc(F)cc1 | 1.82% (inactive) |
| O=C(CCCN1CCc2[nH]c3ccc(F)cc3c2C1)c1ccc(F)cc1 | -45% (inactive) |
| CC(NS(=O)(=O)c1ccc(OCC(=O)N2CCCC2)cc1)c1ccccc1 (stereo not given) | -5.83% (inactive) |
| CC(=O)NN1C(=O)c2ccccc2NC1c1ccccc1 (stereo not given) | -4.55% (inactive) |
| COc1nnc(-c2ccc(C)c(S(=O)(=O)N(C)C)c2)c2ccccc12 | -1.73% (inactive) |
| COc1cccc(CNC(=O)c2nnn(CC(=O)Nc3cc(Cl)ccc3C)c2N)c1 | 38.7% (active) |
| CC(C)C1Cc2c(sc3c2c(=O)n(-c2ccccc2)c2nncn32)CO1 (stereo not given) | 1.09% (inactive) |
| CCSc1nsc(NC(=O)Nc2cccc(C(C)=O)c2)n1 | 38.8% (active) |
| CN1CCN(/N=C/c2ccc(-c3ccc([N+](=O)[O-])cc3)o2)CC1 | -1.77% (inactive) |
| Cc1ccc(S(=O)(=O)NCCC(c2ccccc2)c2ccccc2)cc1C(=O)O | 38.8% (active) |
| COc1ccccc1NC(=O)Nc1nnc(Cc2ccc(F)cc2)s1 | -6.22% (inactive) |
| Cc1ccc(C(CC(=O)O)Nc2nc(N3CCCCC3)nc(N3CCCCC3)n2)cc1 (stereo not given) | 46.7% (active) |
| COc1ccc(S(=O)(=O)N2CCSCC2)cc1 | 9.62% (inactive) |
| Cc1ccc(-c2nn(-c3ccccc3)cc2/C=N/NC(=O)c2ccc3c(c2)OCO3)cc1 | 3.37% (inactive) |
| O=C1CCN(C(=S)NCCc2ccccc2)CC1 | -6.74% (inactive) |
| CCOC(=O)C1=C(O)/C(=C/c2ccc(OCC(=O)Nc3ccc(C)cc3)cc2)N=C1C | 8.39% (inactive) |
| Cc1cc(C)c2nc(-c3ccco3)cc(C(=O)O)c2c1 | 37.2% (active) |
| COC(=O)c1c(C)[nH]c(C(=O)NCCc2ccc(S(N)(=O)=O)cc2)c1C | -6.64% (inactive) |
| O=C(CCl)NNc1nc(-c2ccccc2)c2cc(Cl)ccc2n1 | 3.47% (inactive) |
| Cc1ccc2nc(N3C(=O)C(O)=C(C(=O)c4ccco4)C3c3cccc(O)c3)sc2c1 (stereo not given) | 25.4% (inactive) |
| Cc1ccc(S(=O)(=O)NCCC(=O)Nc2cccc(S(N)(=O)=O)c2)cc1C | -12.2% (inactive) |
| NC(=O)C1CCN(CC(O)CSc2ccc(F)cc2)CC1 (stereo not given) | 3.59% (inactive) |

| Compound | inhibition |
| --- | --- |
| O=C(Nc1ccc2nccnc2c1)c1ccco1 | -0.83% (inactive) |
| CC(=O)N1c2ccc(S(=O)(=O)N3CCCC(C(=O)Nc4ccc(C)cc4C)C3)cc2CC1C (stereo not given) | -18.4% (inactive) |
| CCC(C(=O)OC)n1cnc2c(oc3ccccc32)c1=O (stereo not given) | -6.44% (inactive) |
| CSc1c(SCc2ccccc2)cnn(Cc2ccccc2)c1=O | 48.3% (active) |
| CCOc1ccc(C(C(=O)NCCOC)N(CCOC)C(=O)CCC(=O)Nc2ccccn2)cc1 (stereo not given) | 38.9% (active) |
| c1ccc(CSc2nnc(-c3ccco3)c(-c3ccco3)n2)cc1 | 38.3% (active) |
| Cc1cccc(NC(=O)NC(=S)NC(=O)c2ccccc2)c1 | 7.16% (inactive) |
| CCOc1ccc(N(C(=O)c2snc(C(N)=O)c2N)C(C(=O)NCC2CCCO2)c2c[nH]c3ccccc23)cc1 (stereo not given) | -29.3% (inactive) |
| CCOC(=O)C1Sc2[nH]c(=O)sc2C(c2ccc(Cl)cc2)C1C(=O)OCC (stereo not given) | 17.4% (inactive) |
| COc1ccccc1-n1c(SCC(=O)O)nc2sc3c(c2c1=O)CCC3 | 5.31% (inactive) |
| COC(=O)c1ccc(/C=C2/C(=O)Oc3ccccc32)cc1 | 4.46% (inactive) |
| COc1cccc(NC(=O)c2ccccc2N(Cc2ccccc2)S(C)(=O)=O)c1 | 0.24% (inactive) |
| Cc1ccc(OCC(=O)Nc2nnc(-c3ccco3)s2)cc1 | 13.6% (inactive) |
| O=C(Nc1ccccc1C(=O)N1CCCCC1)c1ccco1 | 5.37% (inactive) |
| CC1(C)NC(=O)N(CC(=O)Nc2cc(C(F)(F)F)cc(C(F)(F)F)c2)C1=O | -6.82% (inactive) |
| COc1ccc(NC(=S)N2CCC(NC(=O)c3cccc(F)c3)CC2)cc1 | 5.28% (inactive) |
| Cc1cc(C)c2oc(C(=O)Nc3ccc(S(=O)(=O)Nc4nccc(C)n4)cc3)cc(=O)c2c1 | -10.1% (inactive) |
| Cc1cc2nc3c(=O)n(Cc4ccccc4)c(=O)[nH]c3nc2cc1N | -1.52% (inactive) |
| O=C1CC(N2CCN(c3ccc(F)cc3)CC2)C(=O)N1c1ccccc1 (stereo not given) | -13.4% (inactive) |
| CC(=O)c1cccc(NC(=S)N2CCN(S(C)(=O)=O)CC2)c1 | -3.09% (inactive) |
| CC1CN(C(=S)Nc2cccc(F)c2)CC(C)O1 (stereo not given) | -3.8% (inactive) |
